Experiments:
[1] = Toxicity in male Wistar rat assessed as ratio of adrenals to body weight at 100 mg/kg, po after 28 days (reference value: 0.020 +/- 0.003); assay type: organism-based; settings: in vivo, 672 h, time 28 day
[2] = Toxicity in male Wistar rat assessed as ratio of kidney to body weight at 100 mg/kg, po after 28 days (reference value: 0.787 +/- 0.078); assay type: organism-based; settings: in vivo, 672 h, time 28 day
[3] = Toxicity in male Wistar rat assessed as ratio of spleen to body weight at 400 mg/kg, po after 28 days (reference value: 0.206 +/- 0.026); assay type: organism-based; settings: in vivo, 672 h, time 28 day
[4] = Toxicity in male Wistar rat assessed as ratio of adrenals to body weight at 400 mg/kg, po after 28 days (reference value: 0.020 +/- 0.003); assay type: organism-based; settings: in vivo, 672 h, time 28 day
[5] = Toxicity in male Wistar rat assessed as urea level at 100 mg/kg, po after 28 days (reference value: 58.14 +/- 9.13 mg/dl); assay type: organism-based; settings: in vivo, 672 h, time 28 day
[6] = Toxicity in female Wistar rat assessed as reduction in body weight at 100 to 400 mg/kg, po after 28 days; assay type: organism-based; settings: in vivo, 672 h, dose 100-400 mg/kg, time 28 day
Procedure, shortened: (§1)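 Repeated-dose oral toxicity by gavage in Wistar rats, 10 males and 10 females per group, given 100, 200 or 400 mg/kg once daily for 28 days. Endpoints were clinical signs, mortality, neurobehaviour, food intake, ophthalmic examination and body weight. Animals were sacrificed on day 29 for blood biochemistry, organ-to-body weight ratios and histopathology.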

[7] = Toxicity in female Wistar rat assessed as ratio of uterus to body weight at 400 mg/kg, po after 28 days (reference value: 0.335 +/- 0.108); assay type: organism-based; settings: in vivo, 672 h, time 28 day
[8] = Toxicity in male Wistar rat assessed as creatinine level at 100 mg/kg, po after 28 days (reference value: 0.61 +/- 0.04 mg/dl); assay type: organism-based; settings: in vivo, 672 h, time 28 day
[9] = Toxicity in female Wistar rat assessed as ratio of spleen to body weight at 100 mg/kg, po after 28 days (reference value: 0.244 +/- 0.032); assay type: organism-based; settings: in vivo, 672 h, time 28 day
[10] = Toxicity in male Wistar rat assessed as urea level at 400 mg/kg, po after 28 days (reference value: 58.14 +/- 9.13 mg/dl); assay type: organism-based; settings: in vivo, 672 h, time 28 day
[11] = Toxicity in female Wistar rat assessed as glucose level at 400 mg/kg, po after 28 days (reference value: 78.4 +/- 8.36 mg/dl); assay type: organism-based; settings: in vivo, 672 h, time 28 day
[12] = Toxicity in female Wistar rat assessed as ratio of thymus to body weight at 400 mg/kg, po after 28 days (reference value: 0.260 +/- 0.025); assay type: organism-based; settings: in vivo, 672 h, time 28 day
[13] = Toxicity in female Wistar rat assessed as ratio of ovaries to body weight at 400 mg/kg, po after 28 days (reference value: 0.091 +/- 0.009); assay type: organism-based; settings: in vivo, 672 h, time 28 day
[14] = Toxicity in male Wistar rat assessed as ratio of kidney to body weight at 200 mg/kg, po after 28 days (reference value: 0.787 +/- 0.078); assay type: organism-based; settings: in vivo, 672 h, time 28 day
[15] = Half life in Beagle dog at 10 mg/kg, po up to 24 hrs; assay type: ADME, organism-based, Canis lupus familiaris; settings: in vivo
Procedure, shortened: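 Single oral dose at 10 mg/kg given to male Wistar rats and to Beagle dogs; bioavailability also determined in both species.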

[16] = Toxicity in male Wistar rat assessed as AST level at 200 mg/kg, po after 28 days (reference value: 119.4 +/- 9.3 U/L); assay type: organism-based; settings: in vivo, 672 h, time 28 day
[17] = Toxicity in male Wistar rat assessed as ratio of spleen to body weight at 100 mg/kg, po after 28 days (reference value: 0.206 +/- 0.026); assay type: organism-based; settings: in vivo, 672 h, time 28 day
[18] = Toxicity in female Wistar rat assessed as ALP level at 400 mg/kg, po after 28 days (reference value: 100.14 +/- 21.98 U/L); assay type: organism-based; settings: in vivo, 672 h, time 28 day
[19] = Toxicity in male Wistar rat assessed as ratio of epididymides to body weight at 200 mg/kg, po after 28 days (reference value: 0.361 +/- 0.028); assay type: organism-based; settings: in vivo, 672 h, time 28 day
[20] = Toxicity in male Wistar rat assessed as globulin level at 400 mg/kg, po after 28 days (reference value: 2.62 +/- 0.12 g/dl); assay type: organism-based; settings: in vivo, 672 h, time 28 day
[21] = Tmax in Sprague-Dawley rat at 25 mg/kg, po up to 24 hrs; assay type: ADME, organism-based; settings: in vivo
Procedure, shortened: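 Male SD rats fasted overnight, water ad libitum, fed 4 h after dosing. Single oral gavage of 25 mg/kg as a homogeneous suspension in 0.5% Tween 80 in 0.5% Na-CMC. Blood drawn into Na-heparin tubes at 0.25, 0.5, 1, 2, 4, 6, 8 and 24 h; plasma stored at -70°C. Parameters by non-compartmental analysis, with C0 taken as zero and BLQ samples set to zero.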

[22] = Toxicity in male Wistar rat assessed as ratio of testes to body weight at 400 mg/kg, po after 28 days (reference value: 1.248 +/- 0.073); assay type: organism-based; settings: in vivo, 672 h, time 28 day
[23] = Toxicity in female Wistar rat assessed as creatinine level at 100 mg/kg, po after 28 days (reference value: 0.6 +/- 0.04 mg/dl); assay type: organism-based; settings: in vivo, 672 h, time 28 day
[24] = Toxicity in male Wistar rat assessed as ratio of thymus to body weight at 100 mg/kg, po after 28 days (reference value: 0.148 +/- 0.023); assay type: organism-based; settings: in vivo, 672 h, time 28 day
[25] = Toxicity in male Wistar rat assessed as ratio of testes to body weight at 100 mg/kg, po after 28 days (reference value: 1.248 +/- 0.073); assay type: organism-based; settings: in vivo, 672 h, time 28 day
[26] = Toxicity in female Wistar rat assessed as neurobehavioral changes at 400 mg/kg, po after 28 days; assay type: organism-based; settings: in vivo, 672 h, time 28 day; procedure, shortened: as §1
[27] = Toxicity in male Wistar rat assessed as AST level at 400 mg/kg, po after 28 days (reference value: 119.4 +/- 9.3 U/L); assay type: organism-based; settings: in vivo, 672 h, time 28 day
[28] = Toxicity in female Wistar rat assessed as ratio of adrenals to body weight at 100 mg/kg, po after 28 days (reference value: 0.045 +/- 0.007); assay type: organism-based; settings: in vivo, 672 h, time 28 day
[29] = Toxicity in female Wistar rat assessed as glucose level at 200 mg/kg, po after 28 days (reference value: 78.4 +/- 8.36 mg/dl); assay type: organism-based; settings: in vivo, 672 h, time 28 day
[30] = Toxicity in male Wistar rat assessed as ALT level at 400 mg/kg, po after 28 days (reference value: 30.47 +/- 2.63 U/L); assay type: organism-based; settings: in vivo, 672 h, time 28 day
[31] = Toxicity in male Wistar rat assessed as ratio of heart to body weight at 200 mg/kg, po after 28 days (reference value: 0.333 +/- 0.036); assay type: organism-based; settings: in vivo, 672 h, time 28 day
[32] = Toxicity in female Wistar rat assessed as creatinine level at 200 mg/kg, po after 28 days (reference value: 0.6 +/- 0.04 mg/dl); assay type: organism-based; settings: in vivo, 672 h, time 28 day
[33] = Toxicity in female Wistar rat assessed as ratio of brain to body weight at 400 mg/kg, po after 28 days (reference value: 1.1 +/- 0.078); assay type: organism-based; settings: in vivo, 672 h, time 28 day
[34] = Toxicity in male Wistar rat assessed as ratio of brain to body weight at 200 mg/kg, po after 28 days (reference value: 0.766 +/- 0.038); assay type: organism-based; settings: in vivo, 672 h, time 28 day

Work on `Cc1c(Oc2cccc(/C=C3\SC(=O)NC3=O)c2)ncnc1OC1CCN(C(=O)OC(C)(C)C)CC1` yielded a Ratio [1] of 0.023, a Ratio [2] of 0.831 and a Ratio [3] of 0.211. The Ratio [4] was 0.023, the Activity [5] was 55.36 mg/dL and the Activity [6] was “Non-Toxic”. It also gave a Ratio [7] of 0.429, an Activity [8] of 0.57 mg/dL and a Ratio [9] of 0.241. The Activity [10] was 51.15 mg/dL, the Activity [11] was 76.54 mg/dL and the Ratio [12] was 0.244. It also gave a Ratio [13] of 0.081, a Ratio [14] of 0.847 and a half-life [15] of 19.3 h. It also gave an Activity [16] of 116.98 U/L, a Ratio [17] of 0.222 and an Activity [18] of 100.97 U/L. For the same molecule, the Ratio [19] was 0.406, the Activity [20] was 2.53 g/dL and the Tmax [21] was 1.75 h. It also gave a Ratio [22] of 1.23, an Activity [23] of 0.63 mg/dL and a Ratio [24] of 0.167. For the same molecule, the Ratio [25] was 1.228, the Activity [26] was “Non-Toxic” and the Activity [27] was 116.36 U/L. For the same molecule, the Ratio [28] was 0.046, the Activity [29] was 82.1 mg/dL and the Activity [30] was 29.6 U/L. The Ratio [31] was 0.363, the Activity [32] was 0.66 mg/dL and the Ratio [33] was 1.069. The Ratio [34] was 0.824.
